Data reported in ChEMBL document CHEMBL5532737, “Lead Identification of Novel Naphthyridine Derivatives as Potent SOS1 Inhibitors” (ACS Med Chem Lett, 2024).
Activity calls are given as the source filed them. The rule behind the calls is not given here.

Assays:
SOS1-KRAS = SOS1-KRAS (Homo sapiens, UniProt Q07889); assay: Inhibition of SOS1/KRAS G12C mutant (unknown origin) protein-protein interaction incubated for 2 hrs by HTRF analysis; type: protein-complex assay
[1] = Inhibition of ERK phosphorylation in human PC-9 cells incubated for 1 hr by HTRF analysis; type: cell-based; conditions: PC-9, 1 h
[2] = Cmax in ICR mouse at 5 mg/kg, po measured upto 24 hrs by LCMS analysis; type: ADME, organism-based; conditions: in vivo
How it was run: (§1)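 Mice were dosed once orally at 5 mg/kg or intravenously at 1 mg/kg, both in solution in 5% DMSO + 95% (20% HP-β-CD). Cmax is the highest observed plasma concentration, AUC the area under the plasma concentration–time curve, and F the bioavailability. CL is reported as elimination rate and t1/2 as elimination half-life.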

[3] = AUC in ICR mouse at 5 mg/kg, po measured upto 24 hrs by LCMS analysis; type: ADME, organism-based; conditions: in vivo; how it was run: as §1
[4] = Oral bioavailability in ICR mouse at 5 mg/kg measured upto 24 hrs by LCMS analysis; type: ADME, organism-based; conditions: in vivo; how it was run: as §1
[5] = Clearance in ICR mouse at 1 mg/kg, iv measured upto 24 hrs by LCMS analysis; type: ADME, organism-based; conditions: in vivo; how it was run: as §1
[6] = Elimination half life in ICR mouse at 1 mg/kg, iv measured upto 24 hrs by LCMS analysis; type: ADME, organism-based; conditions: in vivo, read-out: beta t1/2 (converted); how it was run: as §1
NCI-H358 [7] = assay: Antiproliferative activity against human NCI-H358 cells harboring KRAS G12C mutant assessed as inhibition of cell proliferation incubated for 5 days by celltiter-glo 3D assay; type: functional, cell-based; conditions: NCI-H358, 120 h
NCI-H358 [8] = assay: Antitumor activity against human NCI-H358 cells harboring KRAS G12C mutant xenografted in BALB/c mouse assessed as tumor growth inhibition at 50 mg/kg, po measured after 28 days; type: functional; conditions: NCI-H358, 672 h, time 28 day, read-out: TGI
How it was run: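 Subcutaneous NCI-H358 (KRAS G12C) xenograft mice given the drug orally. Efficacy is expressed as tumour growth inhibition (TGI), shown as mean ± SEM and compared with the vehicle group on day 28 (P < 0.05). Tumour p-ERK and plasma drug levels were measured 2 and 24 h after treatment.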

[9] = Toxicity against BALB/c mouse xenografted with human NCI-H358 cells harboring KRAS G12C mutant assessed as body weight loss at 50 mg/kg, po measured after 28 days; type: organism-based; conditions: in vivo, 672 h, time 28 day
NCI-H358 [10] = assay: Antitumor activity against human NCI-H358 cells harboring KRAS G12C mutant xenografted in BALB/c mouse assessed as reduction in ERK phosphorylation at 50 mg/kg, po measured after 28 days; type: functional, organism-based; conditions: time 28.0 day
[11] = Plasma protein binding in mouse assessed as unbound fraction incubated for 4 hrs by LC-MS/MS analysis; type: ADME, cell-free
[12] = Plasma protein binding in rat assessed as unbound fraction incubated for 4 hrs by LC-MS/MS analysis; type: ADME, cell-free
[13] = Plasma protein binding in dog assessed as unbound fraction incubated for 4 hrs by LC-MS/MS analysis; type: ADME, cell-free, Canis lupus familiaris
[14] = Plasma protein binding in human assessed as unbound fraction incubated for 4 hrs by LC-MS/MS analysis; type: ADME, cell-free
Cytochrome P450 1A2 = target: T1, Cytochrome P450 1A2 (Homo sapiens, UniProt P05177); assay: Inhibition of CYP1A2 in human liver microsomes incubated for 5 mins by LC-MS/MS analysis; type: ADME, Microsome
T1 sequence (P05177 whole entry): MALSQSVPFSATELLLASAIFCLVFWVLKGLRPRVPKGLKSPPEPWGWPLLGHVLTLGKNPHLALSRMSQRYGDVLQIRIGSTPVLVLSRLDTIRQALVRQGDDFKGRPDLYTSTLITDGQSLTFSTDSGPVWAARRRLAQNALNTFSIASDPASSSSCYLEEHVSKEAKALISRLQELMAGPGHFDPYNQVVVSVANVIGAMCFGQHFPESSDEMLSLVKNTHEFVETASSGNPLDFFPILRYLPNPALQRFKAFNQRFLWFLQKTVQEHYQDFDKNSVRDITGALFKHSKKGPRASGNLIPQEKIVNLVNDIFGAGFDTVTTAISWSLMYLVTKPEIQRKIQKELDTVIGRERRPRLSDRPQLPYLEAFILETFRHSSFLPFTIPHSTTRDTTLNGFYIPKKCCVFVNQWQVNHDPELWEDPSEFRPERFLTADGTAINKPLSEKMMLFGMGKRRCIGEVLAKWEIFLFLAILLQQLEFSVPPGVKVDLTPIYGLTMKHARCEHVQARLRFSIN

Cytochrome P450 2C9 = Cytochrome P450 2C9 (Homo sapiens, UniProt P11712); assay: Inhibition of CYP2C9 in human liver microsomes incubated for 5 mins by LC-MS/MS analysis; type: ADME, Microsome
Chain of Cytochrome P450 2C9 (P11712 whole entry): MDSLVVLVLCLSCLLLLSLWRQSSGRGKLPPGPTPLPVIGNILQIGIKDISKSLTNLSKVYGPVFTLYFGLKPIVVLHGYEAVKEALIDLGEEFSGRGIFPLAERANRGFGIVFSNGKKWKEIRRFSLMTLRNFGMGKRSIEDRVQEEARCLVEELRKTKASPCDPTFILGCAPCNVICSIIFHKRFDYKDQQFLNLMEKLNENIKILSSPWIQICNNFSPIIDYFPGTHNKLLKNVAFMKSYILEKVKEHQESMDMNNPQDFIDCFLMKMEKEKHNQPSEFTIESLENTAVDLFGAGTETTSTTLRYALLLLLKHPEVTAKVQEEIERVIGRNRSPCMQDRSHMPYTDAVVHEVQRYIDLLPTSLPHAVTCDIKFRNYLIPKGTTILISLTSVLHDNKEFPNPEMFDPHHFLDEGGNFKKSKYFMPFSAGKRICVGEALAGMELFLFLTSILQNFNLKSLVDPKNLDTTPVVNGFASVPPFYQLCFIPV

Cytochrome P450 2C19 = Cytochrome P450 2C19 (Homo sapiens, UniProt P33261); assay: Inhibition of CYP2C19 in human liver microsomes incubated for 5 mins by LC-MS/MS analysis; type: ADME, Microsome
Chain of Cytochrome P450 2C19 (P33261 whole entry): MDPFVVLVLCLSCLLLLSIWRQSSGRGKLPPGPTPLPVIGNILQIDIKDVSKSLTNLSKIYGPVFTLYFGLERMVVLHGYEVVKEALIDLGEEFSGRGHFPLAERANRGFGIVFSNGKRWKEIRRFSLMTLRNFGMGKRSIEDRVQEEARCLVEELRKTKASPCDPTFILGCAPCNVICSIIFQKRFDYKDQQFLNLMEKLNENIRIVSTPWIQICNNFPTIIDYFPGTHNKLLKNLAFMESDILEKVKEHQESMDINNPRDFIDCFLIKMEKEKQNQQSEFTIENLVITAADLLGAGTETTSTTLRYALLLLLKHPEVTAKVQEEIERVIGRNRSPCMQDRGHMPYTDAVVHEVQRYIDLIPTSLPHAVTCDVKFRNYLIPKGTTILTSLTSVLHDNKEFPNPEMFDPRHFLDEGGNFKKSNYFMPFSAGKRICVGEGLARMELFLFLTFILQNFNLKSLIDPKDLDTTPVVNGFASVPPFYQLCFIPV

Cytochrome P450 2D6 = Cytochrome P450 2D6 (Homo sapiens, UniProt P10635); assay: Inhibition of CYP2D6 in human liver microsomes incubated for 5 mins by LC-MS/MS analysis; type: ADME, Microsome
Chain of Cytochrome P450 2D6 (P10635 whole entry): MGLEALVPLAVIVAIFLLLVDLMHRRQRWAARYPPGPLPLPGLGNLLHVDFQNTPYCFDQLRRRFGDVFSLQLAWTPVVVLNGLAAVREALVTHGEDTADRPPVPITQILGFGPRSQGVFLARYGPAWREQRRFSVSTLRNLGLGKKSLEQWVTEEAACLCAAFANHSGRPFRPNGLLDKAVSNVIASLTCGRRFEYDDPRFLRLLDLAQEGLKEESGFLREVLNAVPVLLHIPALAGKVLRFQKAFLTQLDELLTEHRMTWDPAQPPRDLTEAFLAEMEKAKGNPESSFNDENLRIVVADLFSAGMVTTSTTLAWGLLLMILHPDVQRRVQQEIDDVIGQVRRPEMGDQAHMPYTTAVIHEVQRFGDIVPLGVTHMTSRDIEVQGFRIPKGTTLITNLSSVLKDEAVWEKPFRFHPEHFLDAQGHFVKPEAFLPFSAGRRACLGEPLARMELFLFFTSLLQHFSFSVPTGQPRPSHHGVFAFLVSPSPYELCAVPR

Cytochrome P450 3A4 = Cytochrome P450 3A4 (Homo sapiens, UniProt P08684); assay: Inhibition of CYP3A4 in human liver microsomes incubated for 5 mins by LC-MS/MS analysis; type: ADME, Microsome
Chain of Cytochrome P450 3A4 (P08684 whole entry): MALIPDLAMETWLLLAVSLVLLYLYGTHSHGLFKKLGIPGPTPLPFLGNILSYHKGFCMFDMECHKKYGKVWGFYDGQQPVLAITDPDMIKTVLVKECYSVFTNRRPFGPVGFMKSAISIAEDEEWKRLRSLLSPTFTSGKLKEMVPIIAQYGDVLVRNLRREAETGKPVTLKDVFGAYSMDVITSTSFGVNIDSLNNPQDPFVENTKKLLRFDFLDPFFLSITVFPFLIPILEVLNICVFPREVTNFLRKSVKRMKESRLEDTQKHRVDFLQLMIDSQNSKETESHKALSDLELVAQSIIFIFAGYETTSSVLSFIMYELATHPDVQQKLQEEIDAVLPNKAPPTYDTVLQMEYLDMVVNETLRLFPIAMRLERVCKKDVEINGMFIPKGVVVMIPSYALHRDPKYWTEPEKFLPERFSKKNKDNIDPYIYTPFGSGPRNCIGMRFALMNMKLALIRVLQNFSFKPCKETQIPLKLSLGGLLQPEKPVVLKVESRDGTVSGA

[15] = target: Voltage-gated inwardly rectifying potassium channel KCNH2 (Homo sapiens, UniProt Q12809); assay: Inhibition of hERG transfected in HEK293 cells by whole-cell manual patch clamp assay; type: toxicity, cell-based
Chain of Voltage-gated inwardly rectifying potassium channel KCNH2 (Q12809 whole entry): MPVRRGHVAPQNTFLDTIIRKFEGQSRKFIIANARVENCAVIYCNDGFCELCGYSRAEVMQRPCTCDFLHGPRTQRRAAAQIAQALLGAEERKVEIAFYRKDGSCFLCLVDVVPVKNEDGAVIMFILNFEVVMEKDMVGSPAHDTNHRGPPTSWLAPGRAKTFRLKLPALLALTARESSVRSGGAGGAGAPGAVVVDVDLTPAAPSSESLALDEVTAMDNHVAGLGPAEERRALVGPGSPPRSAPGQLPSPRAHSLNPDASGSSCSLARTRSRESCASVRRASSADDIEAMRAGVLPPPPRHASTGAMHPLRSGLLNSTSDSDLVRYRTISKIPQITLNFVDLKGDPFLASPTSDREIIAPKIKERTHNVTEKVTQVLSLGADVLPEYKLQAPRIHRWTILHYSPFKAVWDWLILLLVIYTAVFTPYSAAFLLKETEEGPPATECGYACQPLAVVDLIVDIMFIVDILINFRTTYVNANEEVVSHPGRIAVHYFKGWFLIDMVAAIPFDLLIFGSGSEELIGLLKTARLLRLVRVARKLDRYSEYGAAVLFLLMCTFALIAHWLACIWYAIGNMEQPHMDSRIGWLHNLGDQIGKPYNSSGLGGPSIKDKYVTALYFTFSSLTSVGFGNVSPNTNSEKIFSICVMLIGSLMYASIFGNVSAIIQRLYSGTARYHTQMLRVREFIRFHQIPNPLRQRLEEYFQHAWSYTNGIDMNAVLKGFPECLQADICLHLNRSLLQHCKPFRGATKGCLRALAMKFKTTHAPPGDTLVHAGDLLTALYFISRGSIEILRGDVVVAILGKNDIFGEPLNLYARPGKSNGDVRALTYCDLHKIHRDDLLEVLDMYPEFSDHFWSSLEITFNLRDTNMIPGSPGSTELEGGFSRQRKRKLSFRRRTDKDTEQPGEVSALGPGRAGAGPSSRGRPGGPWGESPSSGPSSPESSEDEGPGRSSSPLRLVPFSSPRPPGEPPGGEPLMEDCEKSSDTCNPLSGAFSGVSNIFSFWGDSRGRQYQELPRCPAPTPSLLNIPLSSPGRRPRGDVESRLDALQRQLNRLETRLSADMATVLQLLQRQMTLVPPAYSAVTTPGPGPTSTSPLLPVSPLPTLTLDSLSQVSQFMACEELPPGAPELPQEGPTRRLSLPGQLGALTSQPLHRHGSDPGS

[16] = Drug concentration in mouse plasma at 50 mg/kg, po measured for 8 hrs; type: ADME, organism-based; conditions: in vivo
How it was run: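 Mice received a single 50 mg/kg dose, and the unbound drug concentration in plasma was followed over time.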

NCI-H358 [17] = assay: Antitumor activity against human NCI-H358 cells harboring KRAS G12C mutant xenografted in BALB/c mouse assessed as reduction in ERK phosphorylation at 50 mg/kg, po measured for 2 to 24 hrs; type: functional, organism-based; conditions: time 2-24 hrs
How it was run: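 Tumor samples from NCI-H358 xenograft mice were assayed for p-ERK levels at 2 and 24 h after drug treatment. Plasma drug concentrations were measured at the same time points. Data are given as mean ± SEM.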

Chain of SOS1-KRAS (Q07889 whole entry, looked up, stated change not applied): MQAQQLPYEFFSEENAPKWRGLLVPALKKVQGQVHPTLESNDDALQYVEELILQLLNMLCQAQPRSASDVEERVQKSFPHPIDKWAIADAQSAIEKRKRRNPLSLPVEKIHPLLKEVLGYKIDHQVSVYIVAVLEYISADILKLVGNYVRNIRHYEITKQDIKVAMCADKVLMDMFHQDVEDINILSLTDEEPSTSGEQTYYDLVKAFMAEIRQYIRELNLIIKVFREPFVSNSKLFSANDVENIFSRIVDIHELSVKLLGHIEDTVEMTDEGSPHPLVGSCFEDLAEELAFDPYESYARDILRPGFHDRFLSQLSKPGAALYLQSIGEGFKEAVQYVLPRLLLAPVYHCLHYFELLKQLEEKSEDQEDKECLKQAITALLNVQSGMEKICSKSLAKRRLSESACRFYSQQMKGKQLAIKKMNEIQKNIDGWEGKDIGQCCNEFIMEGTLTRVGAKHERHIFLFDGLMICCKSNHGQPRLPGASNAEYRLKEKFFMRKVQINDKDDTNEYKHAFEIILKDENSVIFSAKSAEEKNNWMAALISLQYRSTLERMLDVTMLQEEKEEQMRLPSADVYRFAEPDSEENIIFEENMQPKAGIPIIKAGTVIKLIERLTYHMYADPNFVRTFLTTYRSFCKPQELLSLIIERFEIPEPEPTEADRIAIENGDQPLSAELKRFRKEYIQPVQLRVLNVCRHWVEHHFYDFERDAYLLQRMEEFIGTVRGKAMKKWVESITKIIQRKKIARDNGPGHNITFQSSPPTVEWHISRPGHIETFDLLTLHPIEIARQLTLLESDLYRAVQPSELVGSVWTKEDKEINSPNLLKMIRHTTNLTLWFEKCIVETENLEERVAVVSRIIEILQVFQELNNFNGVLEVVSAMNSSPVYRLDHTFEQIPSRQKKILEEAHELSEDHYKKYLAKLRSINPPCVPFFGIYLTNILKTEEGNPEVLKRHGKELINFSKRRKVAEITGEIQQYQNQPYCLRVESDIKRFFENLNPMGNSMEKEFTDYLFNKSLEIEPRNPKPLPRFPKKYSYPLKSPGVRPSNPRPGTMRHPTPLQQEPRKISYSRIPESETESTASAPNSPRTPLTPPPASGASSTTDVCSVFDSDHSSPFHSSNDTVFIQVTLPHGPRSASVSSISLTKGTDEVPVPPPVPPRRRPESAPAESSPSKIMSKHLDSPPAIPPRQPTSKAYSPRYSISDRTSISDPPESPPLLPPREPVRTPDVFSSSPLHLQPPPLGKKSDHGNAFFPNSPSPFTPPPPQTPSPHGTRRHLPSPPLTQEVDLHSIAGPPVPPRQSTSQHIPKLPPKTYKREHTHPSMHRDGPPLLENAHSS

SMILES | IC50 (SOS1-KRAS) | IC50 [1] | other results
COc1cc2nccc(N[C@H](C)c3cccc(C(F)F)c3F)c2cc1O[C@H]1CCOC1 | 6.7 nM | 212 nM | –
C[C@@H](Nc1ccnc2cnc(N3CCC(O)CC3)cc12)c1cccc(C(F)F)c1F | 8.5 nM | 156 nM | –
C[C@@H](Nc1ccnc2cnc(N3CCS(=O)(=O)CC3)cc12)c1cccc(C(F)F)c1F | 5.2 nM | 56 nM | Cmax [2]: 136 ng/mL; AUC at 24 h [3]: 406 ng·h/mL; bioavailability [4]: 36%; clearance [5]: 67 mL/min/kg; half-life [6]: 1.18 h
COc1cc2nccc(N[C@H](C)c3cccc(C(F)F)c3F)c2cc1C1CCNCC1 | 14 nM | 798 nM | –
C[C@@H](Nc1ccnc2cnc(N3CCOCC3)cc12)c1cccc(C(F)F)c1F | 7 nM | 349 nM | –
COc1cc2nc(C)nc(N[C@H](C)c3cc(N)cc(C(F)(F)F)c3)c2cc1O[C@H]1CCOC1 | – | 299 nM | IC50 (NCI-H358 [7]): 90 nM; inhibition in vivo at 50 mg/kg (NCI-H358 [8]): 49%; Activity [9]: Non-Toxic; Activity (NCI-H358 [10]): Active
C[C@@H](Nc1ccnc2cnc(N3CCN(C)C(=O)C3)cc12)c1cccc(C(F)F)c1F | 6.9 nM | 130 nM | –
COc1cc2nccc(N[C@H](C)c3cccc(C(F)F)c3F)c2cc1C1CC1 | 23 nM | 1070 nM | –
COc1cc2nccc(N[C@H](C)c3cccc(C(F)F)c3F)c2cc1C1CCN(C(C)=O)CC1 | 11 nM | 1030 nM | –
C[C@@H](Nc1ccnc2cnc(N3CCN(S(C)(=O)=O)CC3)cc12)c1cccc(C(F)F)c1F | 13 nM | – | –
COc1cc2nccc(N[C@H](C)c3cccc(C(F)F)c3F)c2cc1O[C@H]1CCN(C(C)=O)C1 | 3.8 nM | 45 nM | Cmax [2]: 77 ng/mL; AUC at 24 h [3]: 152 ng·h/mL; bioavailability [4]: 19%; clearance [5]: 107 mL/min/kg; half-life [6]: 0.45 h
COc1cc2nccc(N[C@H](C)c3cccc(C(F)F)c3F)c2cc1OC | 11 nM | 548 nM | –
COc1cc2nccc(N[C@H](C)c3cccc(C(F)F)c3F)c2cc1O[C@H]1CCNC1 | 6 nM | 497 nM | –
COc1cc2nccc(N[C@H](C)c3cccc(C(F)F)c3F)c2cc1N1CCS(=O)(=O)CC1 | 8.6 nM | 17 nM | Cmax [2]: 10 ng/mL; AUC at 24 h [3]: 29 ng·h/mL; bioavailability [4]: 5%; clearance [5]: 127 mL/min/kg; half-life [6]: 1.75 h
COc1cc2nccc(N[C@H](C)c3cccc(C(F)F)c3F)c2cc1O[C@H]1CCN(C(=O)C2CCOCC2)C1 | 13 nM | 73 nM | –
C[C@@H](Nc1ccnc2cnc(O[C@H]3CCOC3)cc12)c1cccc(C(F)F)c1F | 15 nM | 770 nM | –
CC(=O)N1CCC(c2cc3c(N[C@H](C)c4cccc(C(F)F)c4F)ccnc3cn2)CC1 | 9.7 nM | 77 nM | Cmax [2]: 424 ng/mL; AUC at 24 h [3]: 578 ng·h/mL; bioavailability [4]: 25%; clearance [5]: 40 mL/min/kg; half-life [6]: 0.88 h
CC(=O)N1CCC(c2cc3c(N[C@H](C)c4cccc(C(F)F)c4F)ccnc3cn2)C1 (some centres undefined) | 22 nM | 167 nM | –
COc1cc2nccc(N[C@H](C)c3cccc(C(F)F)c3F)c2cc1O[C@H]1CCN(C(=O)C2CC2)C1 | 10 nM | 92 nM | –
CC(=O)N1CCN(c2cc3c(N[C@H](C)c4cccc(C(F)F)c4F)ccnc3cn2)CC1 | 5.8 nM | 54 nM | Cmax [2]: 714 ng/mL; AUC at 24 h [3]: 1950 ng·h/mL; bioavailability [4]: 81%; clearance [5]: 35 mL/min/kg; half-life [6]: 1.53 h; fraction unbound at 4 h [11]: 0.0675; fraction unbound at 4 h [12]: 0.0529; fraction unbound at 4 h [13]: 0.0545; fraction unbound at 4 h [14]: 0.0481; IC50 (Cytochrome P450 1A2): 17500 nM; IC50 (Cytochrome P450 2C9): 5690 nM; IC50 (Cytochrome P450 2C19): 3160 nM; IC50 (Cytochrome P450 2D6): 11100 nM; IC50 (Cytochrome P450 3A4): > 50000 nM; IC50 [15]: 2450 nM; IC50 (NCI-H358 [7]): 322 nM; Drug uptake [16]: Active; inhibition in vivo at 50 mg/kg (NCI-H358 [8]): 76%; Activity (NCI-H358 [17]): Active
COc1cc2nccc(N[C@H](C)c3cccc(C(F)F)c3F)c2cc1OC1CCNCC1 | 13 nM | 1070 nM | –
COc1cc2nccc(N[C@H](C)c3cccc(C(F)F)c3F)c2cc1N1CCN(C(C)=O)CC1 | 8.8 nM | 30 nM | –
CC(=O)NC1CCN(c2cc3c(N[C@H](C)c4cccc(C(F)F)c4F)ccnc3cn2)CC1 | 12 nM | 490 nM | –
COc1cc2nccc(N[C@H](C)c3cccc(C(F)F)c3F)c2cc1O[C@H]1CCN(C)C1 | 15 nM | 295 nM | –
